Test results: ChEMBL document CHEMBL3813699, “Structure-Activity Relationships of a Diverse Class of Halogenated Phenazines That Targets Persistent, Antibiotic-Tolerant Bacterial Biofilms and Mycobacterium tuberculosis” (J Med Chem, 2016)
pIC50: −log10 of the molar value. Converted amounts (≈) assume the structure as drawn.

Tests used:
Staphylococcus aureus [1] = experiment: Antibiofilm activity against methicillin-resistant Staphylococcus aureus isolate 2 assessed as biofilm eradication incubated for 24 hrs by CBD assay; assay type: functional; conditions: for MBC: Staphylococcus aureus, isolate 2, 24 h
Procedure, shortened: (§1)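 Calgary Biofilm Device: pegs inoculated with mid-log culture diluted 1,000-fold in TSB + 0.5% glucose, 24 h 37 °C; washed pegs challenged with 2-fold dilutions 24 h 37 °C; pegs moved to fresh TSBG 24 h; MBEC = lowest concentration leaving no turbidity; 2–6 independent experiments.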

Staphylococcus aureus [2] = experiment: Antibacterial activity against methicillin-resistant Staphylococcus aureus clinical isolate 2 incubated for 16 to 18 hrs by broth microdilution method; assay type: functional
[3] = test system: Staphylococcus epidermidis; experiment: Antibacterial activity against Staphylococcus epidermidis ATCC 12228 incubated for 16 to 18 hrs by broth microdilution method; assay type: functional
Staphylococcus aureus [4] = experiment: Antibacterial activity against methicillin-resistant Staphylococcus aureus BAA-44 incubated for 16 to 18 hrs by broth microdilution method; assay type: functional
Staphylococcus aureus [5] = experiment: Antibacterial activity against methicillin-resistant Staphylococcus aureus BAA-1707 incubated for 16 to 18 hrs by broth microdilution method; assay type: functional
[6] = test system: Staphylococcus epidermidis; experiment: Antibacterial activity against methicillin-resistant Staphylococcus epidermidis ATCC 35984 incubated for 16 to 18 hrs by broth microdilution method; assay type: functional
Enterococcus faecium [7] = experiment: Antibacterial activity against vancomycin-resistant Enterococcus faecium ATCC 700221 incubated for 16 to 18 hrs by broth microdilution method; assay type: functional
HeLa = experiment: Cytotoxicity against human HeLa cells after 24 hrs by LDH release assay; assay type: cell-based
Procedure, shortened: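 HeLa in DMEM + 10% FBS, 37 °C 5% CO2, at 70–80% confluence treated with 25, 50, 100 µM for 24 h; DMSO vehicle; Triton X-100 2% v/v max-LDH control, medium-only negative; supernatant with LDH reaction mix 30 min room temperature, stopped, absorbance 490 nm.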

[8] = Induction of hemolysis in human RBC at 200 uM incubated for 1 hr; assay type: cell-based, Erythrocyte; conditions: red blood cells, read-out: Activity
Procedure, shortened: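 Human RBCs (EDTA), washed three times in Tris-buffered saline pH 7.2; 2% hRBC with compound at final 200 µM, 1 h 37 °C; supernatant OD405; % hemolysis relative to DMSO (0%) and Triton X (100%).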

[9] = test system: Staphylococcus epidermidis; experiment: Antibacterial activity against methicillin-resistant Staphylococcus epidermidis ATCC 35984 assessed as biofilm eradication incubated for 24 hrs by CBD assay; assay type: functional; conditions: for MBC: Staphylococcus epidermidis, ATCC 35984, 24 h; procedure, shortened: as §1
Enterococcus faecium [10] = experiment: Antibiofilm activity against […]-resistant Enterococcus faecium ATCC 700221 assessed as biofilm eradication incubated for 24 hrs by CBD assay; assay type: functional; conditions: for MBC: Enterococcus faecium, ATCC 700221, 24 h; procedure, shortened: as §1
Staphylococcus aureus [11] = experiment: Antibiofilm activity against methicillin-resistant Staphylococcus aureus BAA-1707 assessed as biofilm eradication incubated for 24 hrs by CBD assay; assay type: functional; conditions: for MBC: Staphylococcus aureus, BAA-1707, 24 h; procedure, shortened: as §1

| SMILES | MBEC (Staphylococcus aureus [1]) [µM] | MBC (Staphylococcus aureus [1]) [µM] | MIC (Staphylococcus aureus [2]) [µM] | MIC [3] [µM] | MIC (Staphylococcus aureus [4]) [µM] | MIC (Staphylococcus aureus [5]) [µM] | MIC [6] [µM] | MIC (Enterococcus faecium [7]) [µM] | pIC50 (HeLa) | hemolysis at 1 h, 200 µM [8] [%] | MBEC [9] [µM] | MBC [9] [µM] | MBEC (Enterococcus faecium [10]) [µM] | MBC (Enterococcus faecium [10]) [µM] | MBEC (Staphylococcus aureus [11]) [µM] | MBC (Staphylococcus aureus [11]) [µM] |
| --- | --- | --- | --- | --- | --- | --- | --- | --- | --- | --- | --- | --- | --- | --- | --- | --- |
| Oc1c(Br)cc(Br)c2nccnc12 | >2000 | 1500 (≈ 456 µg/mL) | 25 (≈ 7.6 µg/mL) | 18.8 (≈ 5.71 µg/mL) | 12.5 (≈ 3.8 µg/mL) | 6.25 (≈ 1.9 µg/mL) | 18.8 (≈ 5.71 µg/mL) | 100 (≈ 30.4 µg/mL) | < 4.00 | 1.8 |  |  |  |  |  |  |
| Oc1c(Cl)cc(Cl)c2nc3ccccc3nc12 | >1000 | 62.5 (≈ 16.6 µg/mL) | 3.13 (≈ 0.83 µg/mL) | 3.13 (≈ 0.83 µg/mL) | 3.13 (≈ 0.83 µg/mL) | 3.13 (≈ 0.83 µg/mL) | 3.13 (≈ 0.83 µg/mL) | 12.5 (≈ 3.31 µg/mL) |  | ≤ 1 |  |  |  |  |  |  |
| Oc1c(Cl)cc(I)c2nc3ccccc3nc12 | 125 | 15.6 (≈ 5.56 µg/mL) | 1.56 (≈ 0.556 µg/mL) | 1.56 (≈ 0.556 µg/mL) | 1.56 (≈ 0.556 µg/mL) | 1.56 (≈ 0.556 µg/mL) | 1.56 (≈ 0.556 µg/mL) | 6.25 (≈ 2.23 µg/mL) | < 4.00 | 5.1 |  |  |  |  |  |  |
| C=CCc1cc(Br)c2nc3cc(Br)c(Br)cc3nc2c1O |  |  | > 100 | > 100 |  |  |  | > 100 |  |  |  |  |  |  |  |  |
| Oc1c(I)cc(I)c2nc3ccccc3nc12 | 93.8 | 31.3 (≈ 14 µg/mL) | 3.13 (≈ 1.4 µg/mL) | 1.56 (≈ 0.699 µg/mL) | 3.13 (≈ 1.4 µg/mL) | 3.13 (≈ 1.4 µg/mL) | 1.17 (≈ 0.524 µg/mL) | 6.25 (≈ 2.8 µg/mL) | < 4.00 | ≤ 1 | 23.5 | 31.3 (≈ 14 µg/mL) | 15.6 | 23.5 (≈ 10.5 µg/mL) |  |  |
| C=CCc1cc(Br)c2nc3ccccc3nc2c1O |  |  | > 100 | > 100 |  |  |  | > 100 |  |  |  |  |  |  |  |  |
| Oc1c(Br)cc(Cl)c2nc3ccccc3nc12 | 375 | 46.9 (≈ 14.5 µg/mL) | 1.56 (≈ 0.483 µg/mL) |  | 1.56 (≈ 0.483 µg/mL) |  | 1.56 (≈ 0.483 µg/mL) | 6.25 (≈ 1.93 µg/mL) | < 4.00 | ≤ 1 | 46.9 | 11.7 (≈ 3.62 µg/mL) | 3.9 | 7.8 (≈ 2.41 µg/mL) |  |  |
| Oc1c(I)cc(Cl)c2nc3ccccc3nc12 | 250 | 93.8 (≈ 33.4 µg/mL) | 25 (≈ 8.91 µg/mL) | 25 (≈ 8.91 µg/mL) | 12.5 (≈ 4.46 µg/mL) | 3.13 (≈ 1.12 µg/mL) | 25 (≈ 8.91 µg/mL) | 6.25 (≈ 2.23 µg/mL) |  | ≤ 1 | 250 | 125 (≈ 44.6 µg/mL) |  |  |  |  |
| COc1cccc2nc3cc(Cl)c(Cl)cc3nc12 |  |  | > 100 | > 100 |  |  | > 100 | > 100 |  |  |  |  |  |  |  |  |
| Cc1nc2c(Br)cc(Br)c(O)c2nc1C | 1500 | 125 (≈ 41.5 µg/mL) |  | 12.5 (≈ 4.15 µg/mL) | 6.25 (≈ 2.07 µg/mL) |  |  | 25 (≈ 8.3 µg/mL) |  | ≤ 1 |  |  |  |  |  |  |
| Oc1c(Br)cc(Br)c2nc3cc4ccccc4cc3nc12 | >200 | 200 (≈ 80.8 µg/mL) | > 100 | 12.5 (≈ 5.05 µg/mL) | 75 (≈ 30.3 µg/mL) | 50 (≈ 20.2 µg/mL) |  |  |  | ≤ 1 |  |  |  |  |  |  |
| Oc1c(Cl)cc(Br)c2nc3ccccc3nc12 | >1000 | 62.5 (≈ 19.3 µg/mL) |  | 3.13 (≈ 0.969 µg/mL) | 3.13 (≈ 0.969 µg/mL) |  | 1.56 (≈ 0.483 µg/mL) | 6.25 (≈ 1.93 µg/mL) | < 4.00 | ≤ 1 | 375 | 31.3 (≈ 9.69 µg/mL) | 11.7 | 11.7 (≈ 3.62 µg/mL) |  |  |
| Oc1c(I)cc(Br)c2nc3ccccc3nc12 | 250 | 46.9 (≈ 18.8 µg/mL) |  |  |  |  |  | 6.25 (≈ 2.51 µg/mL) |  |  |  |  |  |  |  |  |
| O=C(O)CN(CCN(CC(=O)O)CC(=O)O)CC(=O)O [EDETIC ACID] | >2000 | 2000 (≈ 584 µg/mL) |  |  |  |  |  |  |  | 3 | >2000 | 1000 (≈ 292 µg/mL) |  |  |  |  |
| Oc1cccc2nc3cc(Cl)c(Cl)cc3nc12 |  |  | > 100 | > 100 |  |  | > 100 | > 100 |  |  |  |  |  |  |  |  |
| Oc1c(Br)cc(Br)c2nc3ccc(Br)cc3nc12 | 25 | 50 (≈ 21.6 µg/mL) |  | 3.13 (≈ 1.35 µg/mL) |  | 0.2 (≈ 0.0866 µg/mL) | 3.13 (≈ 1.35 µg/mL) | 0.78 (≈ 0.338 µg/mL) |  | 2.1 |  |  |  |  | 12.5 | 12.5 (≈ 5.41 µg/mL) |
| N#CC(C#N)=NNc1cccc(Cl)c1 [CARBONYL CYANIDE M-CHLOROPHENYLHYDRAZONE] | 1000 | 31.3 (≈ 6.4 µg/mL) |  |  |  |  |  |  |  | 3.5 | 93.8 | 31.3 (≈ 6.4 µg/mL) |  |  |  |  |
| CCCCCCCCCC(=O)N[C@@H](Cc1c[nH]c2ccccc12)C(=O)N[C@H](CC(N)=O)C(=O)N[C@@H](CC(=O)O)C(=O)N[C@@H]1C(=O)NCC(=O)N[C@@H](CCCN)C(=O)N[C@@H](CC(=O)O)C(=O)N[C@H](C)C(=O)N[C@@H](CC(=O)O)C(=O)NCC(=O)N[C@H](CO)C(=O)N[C@@H]([C@H](C)CC(=O)O)C(=O)N[C@@H](CC(=O)c2ccccc2N)C(=O)O[C@@H]1C [DAPTOMYCIN] |  |  |  |  |  |  |  |  |  | 1.7 |  |  |  |  |  |  |
| CN[C@@H](CC(C)C)C(=O)N[C@H]1C(=O)N[C@@H](CC(N)=O)C(=O)N[C@H]2C(=O)N[C@H]3C(=O)N[C@H](C(=O)N[C@@H](C(=O)O)c4cc(O)cc(O)c4-c4cc3ccc4O)[C@H](O)c3ccc(c(Cl)c3)Oc3cc2cc(c3O[C@H]2O[C@@H](CO)[C@H](O)[C@@H](O)[C@@H]2O[C@@H]2C[C@@](C)(N)[C@@H](O)[C@@H](C)O2)Oc2ccc(cc2Cl)[C@H]1O | >2000 | 3 (≈ 4.35 µg/mL) |  | 1.17 (≈ 1.7 µg/mL) |  |  |  | > 100 |  | ≤ 1 | >2000 | 3 (≈ 4.35 µg/mL) | 150 | > 200 | >2000 | 3.9 (≈ 5.65 µg/mL) |
| NC(=O)c1cnccn1 [PYRAZINAMIDE] | >2000 | > 2000 |  |  |  |  |  |  |  |  |  |  |  |  |  |  |
| CC(=O)N[C@@H](CS)C(=O)O [ACETYLCYSTEINE] | >2000 | > 2000 |  |  |  |  |  |  |  |  | >2000 | > 2000 | >2000 | > 2000 |  |  |
| CCCCc1cc(Br)c(O)c2nc3ccccc3nc12 | 188 | 46.9 (≈ 15.5 µg/mL) | 3.13 (≈ 1.04 µg/mL) |  |  |  |  | 0.78 (≈ 0.258 µg/mL) |  | 11.5 | 23.5 | 11.7 (≈ 3.88 µg/mL) | 2 | 2 (≈ 0.662 µg/mL) | 62.5 | 46.9 (≈ 15.5 µg/mL) |
| Oc1c(I)cc(I)c2nccnc12 | >2000 | > 2000 | 3.13 (≈ 1.25 µg/mL) | 6.25 (≈ 2.49 µg/mL) | 1.56 (≈ 0.621 µg/mL) | 1.56 (≈ 0.621 µg/mL) | 3.13 (≈ 1.25 µg/mL) | 12.5 (≈ 4.97 µg/mL) |  | ≤ 1 | >1000 | 750 (≈ 298 µg/mL) |  |  |  |  |
